Data: PubChem BioAssay
Calls of active or inactive are those of the source.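 The calls were made as follows, unless noted: active = viability at or below 10% of carrier control in both of two separate runs; inconclusive = viability at or below 10% in only one of the two runs; inactive = the rest.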

Legend:
[1] = reducers of endogenous Her2 protein level, primary screen, SKBR3 breast tumor cells, AlphaScreen, ATP viability (AID 461;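 active = Her2 level under about 52% in both replicate screens, with viability over 70% of control, limit read from the data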;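 as to Her2 level: lower value means less Her2 protein in the cells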;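 as to viability: percent of carrier control wells set as 100% viability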); conditions: 18-24 h, measured here: SKBR3 viability, ATP luminescence, at 10 µM
[2] = biological target: Receptor tyrosine-protein kinase erbB-2 (Homo sapiens) (UniProt P04626); experiment: as above; conditions: 18-24 h, at 10 µM, stronger effect = lower value
[3] = SK-BR-3 cell growth inhibitors, pilot screen, 24 h, human (AID 572); conditions: SK-BR-3 viability, CellTiter-Glo luminescence, at 10 µM, stronger effect = lower value;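 also: compound exposure lasted between 18 and 24 h rather than exactly 24 h; 100% = carrier-treated control wells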
[4] = HUVEC growth inhibition – cell-based, human, primary screen (AID 575;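 active = viability at or below 30% in both replicate assays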;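 also: 100% = median of untreated cell wells with 0.1% DMSO on each plate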); conditions: HUVEC proliferation, CellTiter-Glo luminescence, 72 h; at 10 µM; stronger effect = lower value
Method in brief: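 System – primary HUVEC, no more than 12 passages · Medium – Low-serum (2% FBS) EBM, supplemented · Times – 72 h exposure, 37 °C, 5% CO2, 30 min RT equilibration · Measured by – luminescent ATP assay · Read-out – % viability relative to median vehicle-well signal on each plate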

[5] = growth inhibitors of H69AR lung tumor, primary screen, human, duplicate replicates (AID 580;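 active = viability at or under a set limit in both replicates, limit being median viability minus 3 SD, cut at about 48% in these data, passing the limit was not always enough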;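 also: 100% = mean luminescence of untreated wells and 0% = no signal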); conditions: H69AR lung tumor cells viability, ATP luminescence, 72 h; at 10 µM; stronger effect = lower value
[6] = reversal of MRP1-mediated doxorubicin resistance, pilot screen, H69AR cells, doxorubicin co-treatment (AID 601;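 active = viability loss from added drug above about 55%, and viability with drug at most 40%, in both replicates, limit read from the data, passing the limit was not always enough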); conditions: CellTiter-Glo, 72 h, at 10 µM; for differential viability (reversal): stronger effect = higher value
[7] = 384-well plate pilot, post-Golgi transport modulator project, inhibition of yeast transport mutant growth (AID 636; in the data active = inhibition above about 31%); conditions: absorbance 615 nm, about 18 h, stronger effect = higher value
[8] = growth suppression of yeast trafficking mutant, preliminary HTS, modulators of trafficking downstream of Golgi apparatus project, 1536-format plate, OD 615 nm (AID 637; in the data active = inhibition above about 30%); conditions: yeast transport mutant growth, absorbance 615 nm, 18 h; stronger effect = higher value
[9] = H69AR cells + 2 uM doxorubicin, measured here: viability with 2 uM doxorubicin, stronger effect = lower value
[10] = H69AR cells, compound alone cytotoxicity

Receptor tyrosine-protein kinase erbB-2 (Homo sapiens), sequence (P04626 whole entry, looked up): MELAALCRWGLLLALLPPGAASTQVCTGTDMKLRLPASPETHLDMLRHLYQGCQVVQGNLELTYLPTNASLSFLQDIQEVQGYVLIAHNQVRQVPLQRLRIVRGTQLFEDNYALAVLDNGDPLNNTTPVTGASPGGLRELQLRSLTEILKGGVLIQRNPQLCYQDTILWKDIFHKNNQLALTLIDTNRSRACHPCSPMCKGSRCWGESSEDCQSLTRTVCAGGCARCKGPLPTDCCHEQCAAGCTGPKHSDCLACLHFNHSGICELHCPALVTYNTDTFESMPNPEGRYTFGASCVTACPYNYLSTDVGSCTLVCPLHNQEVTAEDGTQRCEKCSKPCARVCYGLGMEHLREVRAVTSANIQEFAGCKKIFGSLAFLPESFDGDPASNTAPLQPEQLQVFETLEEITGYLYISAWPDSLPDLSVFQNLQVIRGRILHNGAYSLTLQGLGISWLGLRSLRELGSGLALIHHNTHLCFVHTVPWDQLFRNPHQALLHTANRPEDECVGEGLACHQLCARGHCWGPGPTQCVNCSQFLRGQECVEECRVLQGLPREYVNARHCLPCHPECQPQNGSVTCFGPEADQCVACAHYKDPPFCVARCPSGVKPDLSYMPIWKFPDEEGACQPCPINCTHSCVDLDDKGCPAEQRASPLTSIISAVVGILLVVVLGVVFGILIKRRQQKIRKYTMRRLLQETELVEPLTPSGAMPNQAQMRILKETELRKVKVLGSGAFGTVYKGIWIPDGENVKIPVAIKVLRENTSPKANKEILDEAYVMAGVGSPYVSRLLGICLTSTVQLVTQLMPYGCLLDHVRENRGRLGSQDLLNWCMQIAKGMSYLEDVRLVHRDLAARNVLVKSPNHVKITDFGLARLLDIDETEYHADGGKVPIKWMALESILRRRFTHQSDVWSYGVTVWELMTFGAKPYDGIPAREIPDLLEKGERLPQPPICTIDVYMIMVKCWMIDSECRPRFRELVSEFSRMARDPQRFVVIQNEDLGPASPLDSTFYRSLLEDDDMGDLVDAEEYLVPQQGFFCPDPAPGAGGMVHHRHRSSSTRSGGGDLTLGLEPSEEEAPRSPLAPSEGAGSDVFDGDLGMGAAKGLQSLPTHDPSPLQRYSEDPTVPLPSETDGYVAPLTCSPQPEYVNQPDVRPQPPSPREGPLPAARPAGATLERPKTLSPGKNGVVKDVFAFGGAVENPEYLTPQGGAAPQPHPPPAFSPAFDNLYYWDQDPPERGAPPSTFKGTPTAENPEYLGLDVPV

Compound | viability [1] [%] | Her2 level [2] | viability [3] | viability [4] | viability [5] | differential viability (reversal) ([6]; H69AR cells + 2 uM doxorubicin) | viability [6, 9] [%] | viability [6, 10] [%] | inhibition [7] | inhibition [8]
COc1ccc2c(c1)[nH]c1c(=O)n(CCN(C)C)cnc12 | 105 | 85.5% (inactive) | 105% (inactive) | 104% (inactive) | 91.8% (inactive) | -8.28% (inactive) | 100 | 91.8 | -3.16% (inactive) | 1.48% (inactive)
Cn1c(Cl)nc2ccccc21 | 115 | 96% (inactive) | 115% (inactive) | 90.7% (inactive) | 94.8% (inactive) | -5.28% (inactive) | 100 | 94.8 | -0.53% (inactive) | 0.97% (inactive)
O=C(c1ccc2c(c1)OCO2)N1CCCN(C(=O)c2ccc3c(c2)OCO3)CC1 | 89.5 | 91% (inactive) | 89.5% (inactive) | 110% (inactive) | 97.9% (inactive) | 10.7% (inactive) | 87.2 | 97.9 | -1.95% (inactive) | -1.97% (inactive)
Cc1cc(NC(=O)Cc2cn3ccsc3n2)n(-c2ccccc2)n1 | 91 | 103% (inactive) | 91% (inactive) | 91.8% (inactive) | 94.9% (inactive) | 5.08% (inactive) | 89.9 | 94.9 | -0.64% (inactive) | 0.33% (inactive)
O=C(NC1CCCCC1)c1ccc(S(=O)(=O)N2CCCCC2)cc1 | 80.5 | 108% (inactive) | 80.5% (inactive) | 86% (inactive) | 74.9% (inactive) | -29.9% (inactive) | 105 | 74.9 | 4.29% (inactive) | -11.4% (inactive)
O=C(COc1cccc(Oc2ccccc2)c1)Nc1ncccn1 | 99.5 | 106% (inactive) | 99.5% (inactive) | 110% (inactive) | 94.3% (inactive) | 6.76% (inactive) | 87.5 | 94.3 | -3.9% (inactive) | -3.81% (inactive)
CC(C(=O)c1ccccc1)n1cnc2ccccc2c1=O (stereo not given) | 94.5 | 87% (inactive) | 94.5% (inactive) | 86.6% (inactive) | 89.6% (inactive) | 9.12% (inactive) | 80.5 | 89.6 | -5.73% (inactive) | 2.42% (inactive)
CCc1nnc(NC(=O)NCN2C(=O)C3C4C=CC(C4)C3C2=O)s1 (stereo not given) | 123 | 85.5% (inactive) | 123% (inactive) | 84.4% (inactive) | 95.5% (inactive) | 1.7% (inactive) | 93.8 | 95.5 | -6.44% (inactive) | -5.24% (inactive)
CCN(CC)CCCNC(=O)c1nn(-c2ccc(OC)cc2OC)c(=O)c2ccccc12 | 97 | 103% (inactive) | 97% (inactive) | 72.3% (inactive) | 96.1% (inactive) | -0.935% (inactive) | 97 | 96.1 | -2.57% (inactive) | -7.46% (inactive)
COc1ccccc1N1C(=O)c2ccccc2NC1c1ccncc1 (stereo not given) | 104 | 100% (inactive) | 104% (inactive) | 101% (inactive) | 104% (inactive) | 9.81% (inactive) | 94 | 104 | -1.51% (inactive) | -7.14% (inactive)
O=C(C1CCCN(S(=O)(=O)c2ccc(Br)s2)C1)N1CCCCCC1 (stereo not given) | 83.5 | 95% (inactive) | 83.5% (inactive) | 98.4% (inactive) | 98.1% (inactive) | 9.84% (inactive) | 88.2 | 98.1 | -3.16% (inactive) | -3.5% (inactive)
CCOc1cc(-c2nc(-c3ccc(C)nc3OCC)no2)cc(OCC)c1OCC | 91.5 | 108% (inactive) | 91.5% (inactive) | 82.2% (inactive) | 94.8% (inactive) | -3.25% (inactive) | 98 | 94.8 | 2% (inactive) | 3.44% (inactive)
CCCCOCCCNC(=O)c1cccs1 | 103 | 102% (inactive) | 103% (inactive) | 97.8% (inactive) | 104% (inactive) | 11.5% (inactive) | 92.5 | 104 | -2.21% (inactive) | -3.17% (inactive)
CCCc1nc(N2CCOCC2)c(C#N)c2c1CCCC2 | 81 | 86.5% (inactive) | 81% (inactive) | 81.5% (inactive) | 91.4% (inactive) | -0.135% (inactive) | 91.5 | 91.4 | -0.13% (inactive) | 6.77% (inactive)
O=C(NCC(c1cccnc1)N1CCN(c2ccccc2)CC1)c1ccc2c(c1)OCO2 (stereo not given) | 92 | 94% (inactive) | 92% (inactive) | 105% (inactive) | 90.8% (inactive) | -7.41% (inactive) | 98.2 | 90.8 | -4.46% (inactive) | 12.9% (inactive)
O=C(COC(=O)C1CC(=O)N(c2ccccc2)C1)c1ccccc1 (stereo not given) | 99.5 | 107% (inactive) | 99.5% (inactive) | 101% (inactive) | 86.6% (inactive) | -9.89% (inactive) | 96.5 | 86.6 | 4.1% (inactive) | -6.67% (inactive)
